# Active and inactive are the calls of the source. The rule behind the calls is not given here.
# Experiments:
# Hepatitis C virus [1] = assay: Antiviral activity against Hepatitis C virus genotype 1a infected in human assessed as log10 reduction in HCV RNA level at 500 mg, po bid for 5 days followed by morning dose on day 6 relative to control; assay type: functional, Hepacivirus hominis, subtype 1a
# How it was run: (§1)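 Oral b.i.d. dosing of HCV genotype 1-infected patients at 500 mg or 1000 mg for 5 days, plus a morning dose on day 6, in hydroxypropyl-β-cyclodextrin vehicle. Read-out was the median maximum decrease in plasma HCV RNA from baseline (log10), using patients with HCV RNA data available up to Day 6.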
# Hepatitis C virus [2] = assay: Antiviral activity against Hepatitis C virus genotype 1a infected in po dosed human assessed as decrease in HCV RNA level administered bid for 5 days followed by morning dose on day 6; assay type: functional, organism-based; settings: Hepacivirus hominis; subtype 1a
# How it was run: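 HCV genotype 1-infected patients received oral b.i.d. doses of 500 mg or 1000 mg in a hydroxypropyl-β-cyclodextrin vehicle for 5 days, plus a morning dose on day 6. The read-out was the median maximum decrease in HCV RNA from baseline in GT1a patients with data up to Day 6.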
# [3] = Selectivity ratio of EC50 for Hepatitis C virus genotype 2b to EC50 for wild-type Hepatitis C virus Con 1b; assay type: functional
# How it was run: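 Transient replicon assay using chimeric replicons carrying NS5B from genotype 2a or 2b patient isolates. EC50 was compared with that against the genotype 1b replicon.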
# Homo sapiens [4] = assay: Toxicity in HCV genotype 1-infected patient assessed as effect on appetite at 500 to 1000 mg, po bid for 5 days followed by morning dose on day 6; assay type: organism-based; settings: in vivo, 120 h
# How it was run: (§2)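 HCV genotype 1-infected patients given oral b.i.d. doses of 500 or 1000 mg for 5 days plus a morning dose on day 6, in hydroxypropyl-β-cyclodextrin vehicle; adverse events with grading, laboratory parameters, vital signs, food consumption, appetite and ECG monitored.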
# Homo sapiens [5] = assay: Toxicity in human assessed as effect on appetite at 300 to 1250 mg, po bid for 5 days followed by morning dose on day 6; assay type: organism-based; settings: in vivo, 120 h
# How it was run: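 Healthy volunteers given oral b.i.d. doses of 300, 1000 or 1250 mg for 5 days plus a morning dose on day 6, in hydroxypropyl-β-cyclodextrin vehicle; adverse events, laboratory parameters, vital signs, food consumption, appetite, ECG and plasma 4-β-hydroxycholesterol (CYP3A4 induction marker) monitored.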
# Homo sapiens [6] = assay: Toxicity in HCV genotype 1-infected patient assessed as effect on laboratory parameters at 500 to 1000 mg, po bid for 5 days followed by morning dose on day 6; assay type: organism-based; settings: in vivo, 120 h; how it was run: as §2
# Homo sapiens [7] = assay: Toxicity in human assessed as gastrointestinal side-effects at 300 to 1250 mg, po bid for 5 days followed by morning dose on day 6; assay type: organism-based; settings: in vivo, 120 h
# How it was run: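 Oral b.i.d. dosing for 5 days plus a single morning dose on day 6, in a hydroxypropyl-β-cyclodextrin vehicle. Healthy volunteers received 300, 1000 or 1250 mg; HCV genotype 1-infected patients received 500 or 1000 mg. Monitoring covered adverse events graded by severity, laboratory parameters, vital signs, food consumption, appetite and ECG.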
# Hepatitis C virus [8] = assay: Antiviral activity against Hepatitis C virus genotype 1b infected in human HuH7 assessed as suppression of formation of resistant colonies at 1.5 uM preincubated for 2 weeks followed by 3 week rebound phase by RT-PCR analysis; assay type: functional, organism-based; settings: Hepacivirus hominis, Huh-7
# How it was run: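 Huh7-Luc genotype 1b replicon cells were incubated for 14 days with the NNI alone (up to 3.75 μM), with TMC435 alone, or with both. A 3-week rebound phase without inhibitor followed, tracking replicon RNA clearance. A parallel colony formation run exposed the cells for 2−3 weeks and scored resistant colonies.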
# Hepatitis C virus [9] = assay: Antiviral activity against Hepatitis C virus harboring […] Y93H mutant infected in human HuH7 by luciferase reporter gene assay; assay type: functional, organism-based; settings: Hepacivirus hominis; Huh-7
# Hepatitis C virus [10] = assay: Antiviral activity against Hepatitis C virus harboring […] A156V mutant infected in human HuH7 by luciferase reporter gene assay; assay type: functional, organism-based; settings: Hepacivirus hominis; Huh-7
# Hepatitis C virus [11] = assay: Antiviral activity against Hepatitis C virus harboring […] R155K mutant infected in human HuH7 by luciferase reporter gene assay; assay type: functional, organism-based; settings: Hepacivirus hominis; Huh-7
# Hepatitis C virus [12] = assay: Antiviral activity against Hepatitis C virus harboring NS5B S282T mutant infected in human HuH7 by luciferase reporter gene assay; assay type: functional, organism-based; settings: Hepacivirus hominis; Huh-7
# Hepatitis C virus [13] = assay: Antiviral activity against Hepatitis C virus harboring NS5B C316Y mutant infected in human HuH7 by luciferase reporter gene assay; assay type: functional, organism-based; settings: Hepacivirus hominis; Huh-7
# Hepatitis C virus [14] = assay: Antiviral activity against Hepatitis C virus genotype 1b harboring NS5B NNI-1 site V494A mutant infected in human HuH7 by luciferase reporter gene assay relative to wild-type HCV genotype 1b; assay type: functional, Hepacivirus hominis, Huh-7
# Hepatitis C virus [15] = assay: Antiviral activity against Hepatitis C virus genotype 4a infected in human HuH7 by transient replicon assay; assay type: functional, organism-based, Hepacivirus hominis; settings: Huh-7
# How it was run: (§3)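 Transient replicon assay using chimeric replicons whose NS5B region is derived from patient isolates of the stated genotype.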
# Hepatitis C virus [16] = assay: Antiviral activity against Hepatitis C virus genotype 1a infected in human HuH7 by transient replicon assay; assay type: functional, organism-based, Hepacivirus hominis; settings: subtype 1a, Huh-7; how it was run: as §3
# [17] = Binding affinity to Hepatitis C virus genotype 6a NS5B by surface plasmon resonance analysis; set-up: species or system Hepatitis C virus subtype 6a
# How it was run: (§4)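 Surface plasmon resonance binding to NS5B polymerase of the stated genotype; association and dissociation rate constants measured, from which Kd and residence half-life were derived; median Kd reported.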
# [18] = Binding affinity to Hepatitis C virus genotype 5a NS5B by surface plasmon resonance analysis; set-up: species or system Hepatitis C virus subtype 5a; how it was run: as §4
# [19] = Binding affinity to Hepatitis C virus genotype 3a NS5B by surface plasmon resonance analysis; set-up: species or system Hepatitis C virus subtype 3a; how it was run: as §4
# [20] = Binding affinity to Hepatitis C virus genotype 1b NS5B by surface plasmon resonance analysis; set-up: species or system Hepatitis C virus subtype 1b; how it was run: as §4
# [21] = Cytotoxicity against human HepG2 cells after 3 days by resazurin-based fluorescence analysis; assay type: cell-based
# Hepatitis C virus [22] = assay: Antiviral activity against Hepatitis C virus genotype 1a infected in human HuH7-SG cells after 3 days by RT-PCR analysis; assay type: functional, organism-based, Hepacivirus hominis; settings: subtype 1a, Huh-7, 72 h
# [23] = Toxicity in rat after 5 days; assay type: organism-based; settings: in vivo
# Hepatitis C virus [24] = assay: Antiviral activity against Hepatitis C virus genotype 1b infected in human assessed as reduction in plasma HCV RNA level administered for 10 days measured on day 11; assay type: functional, organism-based; settings: Hepacivirus hominis
# How it was run: (§5)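 HCV genotype 1a- and 1b-infected patients received oral 1000 mg b.i.d. together with an NS3/4A protease inhibitor at 150 mg q.d. for 10 days. The read-out was the median decrease in plasma HCV RNA (log10 IU/mL) at day 11.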
# Hepatitis C virus [25] = assay: Antiviral activity against Hepatitis C virus genotype 1a infected in human assessed as reduction in plasma HCV RNA level administered for 10 days measured on day 11; assay type: functional, organism-based; settings: Hepacivirus hominis, subtype 1a; how it was run: as §5
# Hepatitis C virus [26] = assay: Antiviral activity against Hepatitis C virus genotype 1b infected in human assessed as log10 reduction in HCV RNA level at 500 mg, po bid for 5 days followed by morning dose on day 6 relative to control; assay type: functional, Hepacivirus hominis; how it was run: as §1
# Hepatitis C virus [27] = assay: Antiviral activity against Hepatitis C virus genotype 1a infected in human assessed as log10 reduction in HCV RNA level at 1000 mg, po bid for 5 days followed by morning dose on day 6 relative to control; assay type: functional, Hepacivirus hominis, subtype 1a; how it was run: as §1
# [28] = Inhibition of His6-tagged Hepatitis C virus Con 1b NS5B delta21 RNA dependent RNA polymerase expressed in Escherichia coli Rosetta 2 (DE3) after 2 hrs by primer-dependent transcription assay in presence of 5'-biotinylated rG13 primer
structure (smiles),measurement,setting,value
COc1ccc2c(c1)C=C1Cn3c-2c(C2CCCCC2)c2ccc(cc23)C(=O)NS(=O)(=O)N(C)CCOCCN(C)C1=O [TMC-647055],FC,Hepatitis C virus [1],1.4
same,Activity,Hepatitis C virus [2],Dose-dependent effect
same,Ratio EC50,[3],>200
same,Activity,Homo sapiens [4],Non-toxic
same,Activity,Homo sapiens [5],Non-toxic
same,Activity,Homo sapiens [6],Non-toxic
same,Activity,Homo sapiens [7],Toxic
same,Activity,Hepatitis C virus [8],Active
same,Activity,Hepatitis C virus [9],Active
same,Activity,Hepatitis C virus [10],Active
same,Activity,Hepatitis C virus [11],Active
same,Activity,Hepatitis C virus [12],Active
same,Activity,Hepatitis C virus [13],Active
same,fold change (FC),Hepatitis C virus [14],3
same,EC50,Hepatitis C virus [15],97 nM
same,EC50,Hepatitis C virus [16],48 nM
same,Kd,[17],30 nM
same,Kd,[18],21 nM
same,Kd,[19],6.1 nM
same,Kd,[20],3.9 nM
same,CC50 at 72 h,[21],> 50 µM
same,EC50,Hepatitis C virus [22],166 nM
same,NOAEL at 120 h,[23],≤ 1000 mg/kg/day
same,Activity,Hepatitis C virus [24],Active
same,Activity,Hepatitis C virus [25],Active
same,FC,Hepatitis C virus [26],3.3
same,FC,Hepatitis C virus [27],2.4
same,IC50,[28],34 nM

# — ChEMBL document CHEMBL3124872, “Discovery and early development of TMC647055, a non-nucleoside inhibitor of the hepatitis C virus NS5B polymerase” (J Med Chem, 2014)
